# Assay results reported in ChEMBL document CHEMBL2010798, “Selenium-containing naphthalimides as anticancer agents: design, synthesis and bioactivity” (Bioorg Med Chem, 2012).
# Calls of active or inactive are those of the source. No cut-off for these calls is given here.
# Assays:
# HeLa = assay: Cytotoxicity against human HeLa cells by MTT assay; assay type: functional, cell-based
# HCT-116 = assay: Cytotoxicity against human HCT116 cells by MTT assay; assay type: functional, cell-based
# K562 = assay: Cytotoxicity against human K562 cells by MTT assay; assay type: functional, cell-based
# A549 = assay: Cytotoxicity against human A549 cells by MTT assay; assay type: functional, cell-based
# MCF7 = assay: Cytotoxicity against human MCF7 cells by MTT assay; assay type: functional, cell-based
# Nucleic Acid [1] = assay: Binding affinity to calf thymus DNA assessed as hyperchromic effect at 10 uM by UV-Vis spectrophotometric analysis; assay type: nucleic-acid assay; conditions: Bos taurus, in the assay text read “hypochromic” for “hyperchromic”
# Outline: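 Its concentration was set by absorption at 260 nm (6600 M⁻¹ cm⁻¹), and it was stored at 4 °C and used within 4 days. UV–vis absorption spectra of compound (10) were recorded in 20 mM Tris–HCl, pH 7.5, 25 °C, with ct-DNA increasing from 0 to 160.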
# Nucleic Acid [2] = assay: Binding affinity to calf thymus DNA by fluorescence quenching technique; assay type: nucleic-acid assay; conditions: Bos taurus
# Outline: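 Calf thymus DNA was prepared as in line 1. Compound was held at 10 while ct-DNA was titrated at 0, 10, 20, 40, 60, 80, 100, 120, 140 and 160 in 20 mM Tris–HCl, pH 7.5. Solutions were equilibrated for 1 day at 25 °C in the dark, and fluorescence emission was recorded. Kb was fitted to a single-site quenching equation.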
SMILES,IC50 (HeLa) [µM],IC50 (HCT-116) [µM],IC50 (K562) [µM],IC50 (A549) [µM],IC50 (MCF7) [µM],Activity (Nucleic Acid [1]),Kb (Nucleic Acid [2]) [×10⁴ /M]
Cc1ccc([Se]CCNc2ccc3c4c(cccc24)C(=O)N(CCN(C)C)C3=O)cc1,> 25,20,21.3,21,19.3,,
CN(C)CCN1C(=O)c2cccc3cc(N)cc(c23)C1=O [AMONAFIDE],,,> 50,,,,
CN(C)CCN1C(=O)c2cccc3c(N4CC[Se]CC4)ccc(c23)C1=O,5.6,5.4,5.3,8.7,5.3,,
CCN(CC)CCN1C(=O)c2cccc3c(NCC[Se]c4ccccc4)ccc(c23)C1=O,15.5,14.6,8.9,10.7,11.9,,
COc1ccc([Se]CCNc2ccc3c4c(cccc24)C(=O)N(CCN(C)C)C3=O)cc1,17.9,17.6,16.6,22.3,18.3,,
CN(C)CCN1C(=O)c2cccc3c(NCC[Se]c4ccccc4)ccc(c23)C1=O,16.8,19.5,11.7,17.4,18.2,Active,2.43
CN(C)CCN1C(=O)c2cccc3c(NCCSc4ccccc4)ccc(c23)C1=O,15.1,16.4,11.2,18,19.1,Active,8.26
CCCCCCCCN1C(=O)c2cccc3c(NCC[Se]c4ccccc4)ccc(c23)C1=O,16.7,18.1,18.7,20.6,11.6,,
CN(C)CCN1C(=O)c2cccc3c(NCC[Se]c4ccc(OC(F)(F)F)cc4)ccc(c23)C1=O,> 25,9.9,9.4,14.4,16.4,,
CCCCN1C(=O)c2cccc3c(NCC[Se]c4ccccc4)ccc(c23)C1=O,> 25,> 25,> 25,> 25,> 25,,
